Data reported in ChEMBL document CHEMBL3769315 (J Med Chem, 2016).
In brackets after ≈: the same amount, converted by molar mass.

Key:
[1] = test system: Hepatitis C virus; experiment: microbe, parasite or virus in culture; type: functional, organism-based, Hepacivirus hominis; conditions: JFH-1, Huh-7.5.1, 48 h
[2] = Cytotoxicity against human Huh7.5.1 cells assessed as ATP level by luminescence analysis; conditions: huh-7
[3] = Selectivity index, ratio of CC50 for human Huh7.5.1 cells infected with HCV JFH-1 virus to EC50 for HCV JFH-1 virus
[4] = Solubility of compound in phosphate buffer at pH 7.4
[5] = test system: Hepatitis C virus; experiment: Antiviral activity against HCV genotype 1b pseudoparticle infected in human Huh7.5.1 cells assessed as inhibition of virus entry at 10 uM after 4 hrs by luciferase reporter gene assay; type: functional, Hepacivirus hominis; conditions: Huh-7, 4 h
[6] = (§1) Metabolic stability in human liver microsomes assessed as half life by LC-MS/MS analysis in presence of NADPH
[7] = test system: Hepatitis C virus; experiment: microbe, parasite or virus in culture; type: functional, Hepacivirus hominis; conditions: Huh-7, 48 h
[8] = Metabolic stability in mouse liver microsomes assessed as half life by LC-MS/MS analysis in presence of NADPH
[9] = test system: HepG2; experiment: Cytotoxicity against human HepG2 cells assessed as ATP level by luminescence analysis
[10] = test system: Liver microsome; experiment: (§2) Metabolic stability in rat liver microsomes assessed as half life by LC-MS/MS analysis in presence of NADPH
[11] = test system: Murine leukemia virus; experiment: Antiviral activity against Murine leukemia virus pseudoparticle infected in human Huh7.5.1 cells at 10 uM after 4 hrs by luciferase reporter gene assay; type: functional; conditions: Huh-7, 4 h
[12] = test system: Hepatitis C virus; experiment: Antiviral activity against HCV genotype 1a pseudoparticle infected in human Huh7.5.1 cells assessed as inhibition of virus entry at 10 uM after 4 hrs by luciferase reporter gene assay; type: functional, Hepacivirus hominis; conditions: subtype 1a, Huh-7, 4 h
[13] = test system: Vesicular stomatitis virus; experiment: Antiviral activity against Vesicular stomatitis virus G pseudoparticle infected in human Huh7.5.1 cells at 10 uM after 4 hrs by luciferase reporter gene assay; type: functional; conditions: Huh-7, 4 h
[14] = test system: Hepatitis C virus; experiment: Antiviral activity against HCV genotype 2a assessed as inhibition of RNA replication at 10 uM by cell-based replicon assay; type: functional, Hepacivirus hominis
Procedure, shortened: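 GT 2a subgenomic replicon cells were plated at 10^4/well and incubated overnight. They were then treated with compound (10 μM, or 3.2 or 1 μM for some compounds) for 48 h. Luciferase activity was read and expressed as % of DMSO.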

[15] = molecular target: histamine H1 receptor (Homo sapiens, UniProt P35367); experiment: in vitro; conditions: PathHunter cells
histamine H1 receptor, sequence (P35367 whole entry): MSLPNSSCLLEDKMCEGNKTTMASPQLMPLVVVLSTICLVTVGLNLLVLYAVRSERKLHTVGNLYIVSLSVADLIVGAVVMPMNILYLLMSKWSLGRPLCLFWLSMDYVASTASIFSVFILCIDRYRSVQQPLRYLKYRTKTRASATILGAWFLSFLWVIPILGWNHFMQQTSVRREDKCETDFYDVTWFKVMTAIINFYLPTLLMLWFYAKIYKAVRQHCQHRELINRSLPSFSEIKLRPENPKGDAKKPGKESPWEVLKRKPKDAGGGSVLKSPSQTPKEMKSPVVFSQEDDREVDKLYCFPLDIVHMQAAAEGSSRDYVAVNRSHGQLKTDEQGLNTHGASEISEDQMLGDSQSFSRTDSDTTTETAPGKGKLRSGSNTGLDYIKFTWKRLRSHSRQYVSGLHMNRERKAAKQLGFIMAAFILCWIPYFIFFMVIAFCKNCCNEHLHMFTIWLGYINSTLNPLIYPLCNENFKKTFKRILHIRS

[16] = as §2
[17] = test system: Liver microsome; experiment: as §1

[2H]C([2H])([2H])N1CCN([C@@H](c2ccccc2)c2ccc(Cl)cc2)CC1
EC50 [1]: 0.063 µM
CC50 [2]: 77.9 µM

CCN1CCN(C2c3ccccc3-c3ccc(Br)cc32)CC1 (configuration not stated)
selectivity ratio [3]: 32
EC50 [1]: 1.68 µM
CC50 [2]: 53.1 µM

CC(C)N1CCN([C@@H](c2ccccc2)c2ccc(Cl)cc2)CC1
selectivity ratio [3]: 2490
EC50 [1]: 0.013 µM
CC50 [2]: 32.4 µM

CCN1CCN(C(c2ccc(Cl)cc2)c2ccc(Cl)cc2)CC1
solubility kinetic [4]: 17.7 µg/mL (≈ 50.7 µM)
inhibition at 10 µM [5]: 108%
half-life [6]: 30 min
inhibition at 10 µM [7]: 10.1%
t1/2 [8]: 12.6 min
CC50 [9]: 56 µM
t1/2 [10]: 2.2 min
inhibition at 10 µM [11]: 96.5%
inhibition at 10 µM [12]: 76.6%
inhibition at 10 µM [13]: 110%
inhibition at 10 µM [14]: 128%
inhibition at 2 h, 0.01 µM [15]: 31.7%

[2H]C([2H])([2H])CN1CCN([C@@H](c2ccccc2)c2ccc(Cl)cc2)CC1
CC50 [2]: 71.3 µM

COc1ccc(CN2CCN([C@@H](c3ccccc3)c3ccc(Cl)cc3)CC2)c(OC)c1
selectivity ratio [3]: 84
EC50 [1]: 0.456 µM
CC50 [2]: 38.4 µM

Clc1ccc([C@@H](c2ccccc2)N2CCNCC2)cc1
selectivity ratio [3]: 391
EC50 [1]: 0.032 µM
CC50 [2]: 12.5 µM

[2H]C([2H])([2H])CN1CCN([C@H](c2ccccc2)c2ccc(Cl)cc2)CC1
half-life [16]: 174 min
CC50 [2]: 81.5 µM

Clc1ccc(C(c2ccc(Cl)cc2)N2CCOCC2)cc1
selectivity ratio [3]: 2
EC50 [1]: 29.7 µM
CC50 [2]: 62.1 µM

CC(C)CN1CCN([C@@H](c2ccccc2)c2ccc(Cl)cc2)CC1
selectivity ratio [3]: 507
EC50 [1]: 0.102 µM
CC50 [2]: 51.7 µM

NC(=O)COCCN1CCN(C(c2ccccc2)c2ccc(Cl)cc2)CC1 (racemic)
selectivity ratio [3]: > 910
EC50 [1]: 0.103 µM
CC50 [2]: > 100 µM

O=C1c2ccccc2C(=O)N1CCOCCN1CCN(C(c2ccccc2)c2ccc(Cl)cc2)CC1 (racemic)
selectivity ratio [3]: > 65
EC50 [1]: 1.54 µM
CC50 [2]: > 100 µM

CC(C)(C)OC(=O)NCCOCCOCCOCCOCCN1CCN(C(c2ccccc2)c2ccc(Cl)cc2)CC1 (racemic)
selectivity ratio [3]: 95
EC50 [1]: 0.199 µM
CC50 [2]: 19 µM

CC(=O)NCCOCCOCCOCCOCCN1CCN(C(c2ccccc2)c2ccc(Cl)cc2)CC1 (racemic)
selectivity ratio [3]: > 588
EC50 [1]: 0.17 µM
CC50 [2]: > 100 µM

NCCOCCOCCOCCOCCN1CCN(C(c2ccccc2)c2ccc(Cl)cc2)CC1 (racemic)
solubility kinetic [4]: 46 µg/mL (≈ 90.9 µM)
inhibition at 10 µM [5]: 91.7%
t1/2 [17]: 26.2 min
inhibition at 10 µM [7]: 1.4%
t1/2 [8]: 29.1 min
CC50 [9]: 12.6 µM
t1/2 [10]: 11.7 min
inhibition at 10 µM [11]: 117%
inhibition at 10 µM [12]: 95.8%
inhibition at 10 µM [13]: 99.8%
CC50 [2]: 12.2 µM
inhibition at 10 µM [14]: 63.6%
inhibition at 2 h, 0.01 µM [15]: 54.1%

O=C(O)COCCN1CCN(C(c2ccccc2)c2ccc(Cl)cc2)CC1 (racemic) [CETIRIZINE]
EC50 [1]: > 31.6 µM

CN1CCN(C(c2ccccc2)c2ccc(Cl)cc2)CC1 (racemic) [CHLORCYCLIZINE]
inhibition at 10 µM [5]: 120%
t1/2 [17]: 113 min
inhibition at 10 µM [7]: 24.9%
t1/2 [8]: 36 min
EC50 [1]: 0.44 µM
t1/2 [10]: 4.6 min
inhibition at 10 µM [11]: 124%
inhibition at 10 µM [12]: 92.5%
inhibition at 10 µM [13]: 105%
CC50 [2]: 49.8 µM
inhibition at 10 µM [14]: 102%
inhibition at 2 h, 0.01 µM [15]: 16%

CN1CCCN(C(c2ccccc2)c2ccc(Cl)cc2)CC1 (racemic) [HOMOCHLORCYCLIZINE]
selectivity ratio [3]: 225
EC50 [1]: 0.057 µM
CC50 [2]: 12.8 µM

OCCOCCN1CCN(C(c2ccccc2)c2ccc(Cl)cc2)CC1 (racemic) [HYDROXYZINE]
selectivity ratio [3]: 1330
EC50 [1]: 0.032 µM
CC50 [2]: 42.6 µM

Clc1ccc(C(c2ccccc2)N2CCNCC2)cc1 (racemic) [NORCHLORCYCLIZINE]
selectivity ratio [3]: 297
EC50 [1]: 0.035 µM
CC50 [2]: 10.4 µM
